SMILES strings stand for the structures. Where only a bound is given, the exact number is not on record here.

Assay [1] deals with Urokinase-type plasminogen activator (Homo sapiens, UniProt P00749). Description: Inhibition of human plasma urokinase using Glu-Gly-Arg-pNA (S-2444) peptide as substrate assessed as reduction of enzyme hydrolytic activity. In a few lines:
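Urokinase hydrolysis of S-2444 at 0.1 mM, monitored by absorbance at 405 nm. IC50 defined as the inhibitor concentration that lowers absorbance by 50% compared with enzyme run under the same conditions without inhibitor.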

The next assay addresses Plasma kallikrein (Homo sapiens, UniProt P03952). The experiment in a line: Inhibition of human plasma kallikerin using H-D-Phe-Pro-Arg-pNA (S-2302) peptide as substrate assessed as reduction of enzyme hydrolytic activity. In a few lines: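 Plasma kallikrein activity on synthetic peptide substrate S-2302 at 0.2 mM, with and without inhibitor. Hydrolysis followed as absorbance at 405 nm. IC50 is the inhibitor concentration giving a 50% drop in absorbance compared with the uninhibited control under the same conditions.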

The target of the next assay is Plasminogen (Homo sapiens, UniProt P00747). The experiment in a line: Inhibition of human plasmin using H-D-Val-Leu-LyspNA (S-2251) peptide as substrate assessed as reduction of enzyme hydrolytic activity. The method, boiled down: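 Plasmin activity was measured with 0.3 mM S-2251 as substrate and read as absorbance at 405 nm. IC50 is the inhibitor concentration cutting absorbance by 50% compared with the inhibitor-free control under the same conditions.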
Sequence of Plasminogen (P00747 97-580 limits assumed): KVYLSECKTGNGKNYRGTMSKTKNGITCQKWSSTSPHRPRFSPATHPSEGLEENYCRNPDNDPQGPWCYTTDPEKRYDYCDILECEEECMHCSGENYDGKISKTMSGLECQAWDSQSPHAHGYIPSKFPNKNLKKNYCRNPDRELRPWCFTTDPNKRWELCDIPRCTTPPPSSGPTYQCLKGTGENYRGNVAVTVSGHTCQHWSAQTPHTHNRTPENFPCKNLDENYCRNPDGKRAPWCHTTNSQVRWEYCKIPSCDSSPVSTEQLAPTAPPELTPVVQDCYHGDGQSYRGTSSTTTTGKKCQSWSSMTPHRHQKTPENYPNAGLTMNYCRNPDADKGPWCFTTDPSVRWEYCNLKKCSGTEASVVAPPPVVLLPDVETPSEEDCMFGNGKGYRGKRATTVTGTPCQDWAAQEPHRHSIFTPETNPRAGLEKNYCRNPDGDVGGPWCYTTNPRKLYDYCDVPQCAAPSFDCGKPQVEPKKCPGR
Sequence of Plasminogen (P00747 581-810 limits assumed): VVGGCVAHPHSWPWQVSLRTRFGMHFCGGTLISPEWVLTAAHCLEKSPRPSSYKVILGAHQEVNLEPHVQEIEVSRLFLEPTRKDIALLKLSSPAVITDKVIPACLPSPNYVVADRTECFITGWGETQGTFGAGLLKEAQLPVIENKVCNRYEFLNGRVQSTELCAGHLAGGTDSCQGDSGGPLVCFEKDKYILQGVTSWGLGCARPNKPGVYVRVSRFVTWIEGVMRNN

Sequence of Plasma kallikrein (P03952 20-390 limits assumed): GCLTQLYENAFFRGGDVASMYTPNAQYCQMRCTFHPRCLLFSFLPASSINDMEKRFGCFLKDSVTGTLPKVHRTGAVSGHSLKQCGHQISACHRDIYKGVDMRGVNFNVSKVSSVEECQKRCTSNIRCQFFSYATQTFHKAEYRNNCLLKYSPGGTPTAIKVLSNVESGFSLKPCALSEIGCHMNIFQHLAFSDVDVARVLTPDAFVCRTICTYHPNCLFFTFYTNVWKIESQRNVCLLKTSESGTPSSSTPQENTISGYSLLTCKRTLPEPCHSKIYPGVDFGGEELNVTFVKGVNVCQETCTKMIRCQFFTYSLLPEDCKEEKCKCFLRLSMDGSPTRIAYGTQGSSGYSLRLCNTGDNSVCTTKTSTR
Sequence of Plasma kallikrein (P03952 391-638 limits assumed): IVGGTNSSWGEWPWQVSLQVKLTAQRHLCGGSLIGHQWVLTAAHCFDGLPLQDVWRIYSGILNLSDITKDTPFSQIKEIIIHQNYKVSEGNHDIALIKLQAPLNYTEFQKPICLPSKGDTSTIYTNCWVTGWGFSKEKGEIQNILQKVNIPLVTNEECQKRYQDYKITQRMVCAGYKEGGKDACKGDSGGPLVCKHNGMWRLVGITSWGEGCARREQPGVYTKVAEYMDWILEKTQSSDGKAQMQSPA

As usually defined, the IC50 is the midpoint of a concentration-inhibition curve. In the case of `Cn1c(CN2C(=O)CN(c3ccc(OCc4ccncc4)c(C(N)=O)c3)C2=O)cc2cnc(C(=O)N[C@H](C#N)CCCCN)nc21`, the IC50 in assay [1] is > 1000 µM; on Plasma kallikrein, > 1000 µM; on Plasminogen it was 170 µM.

Turning to `COc1ccc(N2CC(=O)N(Cc3cc4cnc(C(=O)N[C@H](C#N)CCCCN)nc4n3C)C2=O)cc1`, the IC50 in assay [1] is > 1000 µM; at Plasma kallikrein, > 1000 µM; at Plasminogen, 180 µM.

Consider `Cn1c(CN2C(=O)CN(c3ccc(C#N)cc3)C2=O)cc2cnc(C(=O)N[C@H](C#N)CCCCN)nc21`, for which the IC50 in assay [1] is > 1000 µM; on Plasma kallikrein, > 1000 µM; on Plasminogen, 210 µM.

Turning to `CN1CC(=O)N(Cc2cc3cnc(C(=O)N[C@H](C#N)CCCCN)nc3n2C)C1=O`, the IC50 (in assay [1]; at Plasma kallikrein; at Plasminogen) was > 1000 µM each time.

Consider `Cn1c(CN2C(=O)CN(c3ccc(Oc4ccccc4)cc3)C2=O)cc2cnc(C(=O)N[C@H](C#N)CCCCN)nc21`, for which the IC50 in assay [1] is > 400 µM; on Plasma kallikrein, > 1000 µM; on Plasminogen, 51 µM.

With `COc1ccc(Oc2ccc(N3CC(=O)N(Cc4cc5cnc(C(=O)N[C@H](C#N)CCCCN)nc5n4C)C3=O)cc2)cc1`, the values for the IC50 (in assay [1]; on Plasma kallikrein; at Plasminogen) were > 400 µM, > 1000 µM and 64 µM, respectively.

As for `Cn1c(CN2C(=O)CN(c3cccc(S(N)(=O)=O)c3)C2=O)cc2cnc(C(=O)N[C@H](C#N)CCCCN)nc21`, the figures for the IC50 (in assay [1]; at Plasma kallikrein; at Plasminogen) were > 1000 µM, > 1000 µM and 220 µM, respectively.

Turning to `Cn1c(CN2C(=O)CN(c3cccc(C#N)c3)C2=O)cc2cnc(C(=O)N[C@H](C#N)CCCCN)nc21`, the IC50 is > 1000 µM in assay [1], > 1000 µM on Plasma kallikrein and 220 µM at Plasminogen.

Turning to `Cn1c(CN2C(=O)CN(c3cccc(C(N)=O)c3)C2=O)cc2cnc(C(=O)N[C@H](C#N)CCCCN)nc21`, the figures for the IC50 (in assay [1]; on Plasma kallikrein; on Plasminogen) were > 1000 µM, > 1000 µM and 100 µM, respectively.

With `Cn1c(CN2C(=O)CN(c3ccc(Oc4ccccc4)c(C(N)=O)c3)C2=O)cc2cnc(C(=O)N[C@H](C#N)CCCCN)nc21`, the IC50 in assay [1] was > 1000 µM; on Plasma kallikrein it was > 1000 µM; on Plasminogen it was 510 µM.

With `Cn1c(CN2C(=O)CN(c3ccc(C(N)=O)cc3)C2=O)cc2cnc(C(=O)N[C@H](C#N)CCCCN)nc21`, the IC50 in assay [1] is > 1000 µM; on Plasma kallikrein, > 1000 µM; at Plasminogen it was 160 µM.

Turning to `CCCc1ccc(N2CC(=O)N(Cc3cc4cnc(C(=O)N[C@H](C#N)CCCCN)nc4n3C)C2=O)cc1`, the IC50 in assay [1] was > 1000 µM; on Plasma kallikrein, > 1000 µM; on Plasminogen it was 330 µM.

For the molecule `Cn1c(CN2CC(=O)N(c3ccc(Oc4ccccc4)cc3)CC2=O)cc2cnc(C(=O)N[C@H](C#N)CCCCN)nc21`, the figures for the half-inhibitory concentration (IC50) (in assay [1]; on Plasma kallikrein; on Plasminogen) were > 1000 µM, > 1000 µM and 960 µM, respectively.

Take `Cn1c(CN2C(=O)CN(c3ccc(Oc4ccccc4C(N)=O)cc3)C2=O)cc2cnc(C(=O)N[C@H](C#N)CCCCN)nc21`: the figures for the IC50 (in assay [1]; on Plasma kallikrein; at Plasminogen) were > 1000 µM, > 1000 µM and 99 µM, respectively.

As for `Cn1c(CN2C(=O)CN(c3ccc(OCc4ccncc4)cc3)C2=O)cc2cnc(C(=O)N[C@H](C#N)CCCCN)nc21`, the IC50 is > 1000 µM in assay [1], > 1000 µM at Plasma kallikrein and 87 µM on Plasminogen.

With `Cn1c(CN2C(=O)CN(c3ccc(S(N)(=O)=O)cc3)C2=O)cc2cnc(C(=O)N[C@H](C#N)CCCCN)nc21`, the IC50 in assay [1] is > 400 µM; on Plasma kallikrein, > 1000 µM; at Plasminogen it was 260 µM.

Consider `Cn1c(CN2C(=O)CN(c3ccc(OCC(N)=O)cc3)C2=O)cc2cnc(C(=O)N[C@H](C#N)CCCCN)nc21`, for which the figures for the IC50 (in assay [1]; on Plasma kallikrein; on Plasminogen) were > 1000 µM, > 1000 µM and 400 µM, respectively.

Consider `Cn1c(CN2C(=O)CN(c3ccc(OCC#N)cc3)C2=O)cc2cnc(C(=O)N[C@H](C#N)CCCCN)nc21`, for which the IC50 is > 1000 µM in assay [1], > 1000 µM at Plasma kallikrein and 130 µM on Plasminogen.

Regarding `CC(=O)COc1ccc(N2CC(=O)N(Cc3cc4cnc(C(=O)N[C@H](C#N)CCCCN)nc4n3C)C2=O)cc1`, the values for the IC50 (in assay [1]; at Plasma kallikrein; on Plasminogen) were > 1000 µM, > 1000 µM and 250 µM, respectively.

Consider `Cn1c(CN2C(=O)CN(c3ccc(F)cc3)C2=O)cc2cnc(C(=O)N[C@H](C#N)CCCCN)nc21`, for which the IC50 in assay [1] is > 1000 µM; at Plasma kallikrein, 740 µM; on Plasminogen, 130 µM.

Take `Cn1c(CN2C(=O)CN(c3ccc(Oc4ccc5ncccc5c4)cc3)C2=O)cc2cnc(C(=O)N[C@H](C#N)CCCCN)nc21`: the IC50 in assay [1] is > 400 µM; at Plasma kallikrein, > 1000 µM; on Plasminogen, > 250 µM.

The values are drawn from ChEMBL document CHEMBL3232735, “Pyrrolopyrimidine-inhibitors with hydantoin moiety as spacer can explore P4/S4 interaction on plasmin” (Bioorg Med Chem, 2014).
